Assay results reported in ChEMBL document CHEMBL3351563, “Discovery of 2-[2-(5-nitrofuran-2-yl)vinyl]quinoline derivatives as a novel type of antimetastatic agents” (Bioorg Med Chem, 2015).
Activity calls are given as the source filed them. No cut-off for these calls is given here.

Assays:
MRC5 = test: Antiproliferative activity against human MRC5 cells by XTT assay; type: cell-based
Procedure, shortened: (§1)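 Cells (5 × 10³/well) exposed to compound for 72 h in medium with 10% FBS, medium changed and cells incubated another day. Percent of control growth from mean absorbance (n = 3).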

MDA-MB-231 = test: Antiproliferative activity against human MDA-MB-231 cells by XTT assay; type: functional, cell-based; procedure, shortened: as §1
[1] = Antiproliferative activity against human H1299 cells by XTT assay; type: functional, cell-based; conditions: NCI-H1299; procedure, shortened: as §1
A549 = test: Antiproliferative activity against human A549 cells by XTT assay; type: functional, cell-based; procedure, shortened: as §1
MCF7 = test: Antiproliferative activity against human MCF7 cells by XTT assay; type: functional, cell-based; procedure, shortened: as §1
[2] = target: Matrix metalloproteinase-9 (Homo sapiens) (UniProt P14780); test: Inhibition of MMP9 activity in human H1299 cells at 2 uM after 24 hrs by gelatin zymography; values are per cent of control
[3] = target: 72 kDa type IV collagenase (Homo sapiens) (UniProt P08253); test: Residual MMP2 activity in human H1299 cells at 1 uM after 24 hrs by gelatin zymography
[4] = target: 72 kDa type IV collagenase (Homo sapiens) (UniProt P08253); test: Inhibition of MMP2 activity in human H1299 cells after 24 hrs by gelatin zymography; type: cell-based
Procedure, shortened: (§2)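 3 × 10⁵ H1299 cells cultured 24 h with compound. Conditioned medium run on 10% SDS-PAGE with 1% gelatin, gel incubated overnight at 37 °C in 40 mM Tris-HCl pH 8.0, 10 mM CaCl₂, 0.02% NaN₃, then Coomassie-stained and destained. Bands quantified versus vehicle; n = 3.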

[5] = target: Matrix metalloproteinase-9 (Homo sapiens) (UniProt P14780); test: Inhibition of MMP9 activity in human H1299 cells at 1 uM after 24 hrs by gelatin zymography; values are per cent of control
[6] = target: MAP kinase p38 (Homo sapiens) (UniProt O15264+Q15759+Q16539+P53778); test: Increase in p38 phosphorylation in human H1299 cells at 1 to 5 uM after 24 hrs by Western blotting method; type: cell-based
Procedure, shortened: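 H1299 cells given vehicle or 0.2, 0.5, 1, 2 and 5 µM compound. Lysate proteins probed with primary and secondary antibodies after 5% milk blocking, ECL chemiluminescence detection. β-actin as internal control; each blot representative of three independent experiments.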

[7] = target: Matrix metalloproteinase-9 (Homo sapiens) (UniProt P14780); test: Inhibition of MMP9 activity in human H1299 cells after 24 hrs by gelatin zymography; type: cell-based; procedure, shortened: as §2
[8] = target: 72 kDa type IV collagenase (Homo sapiens) (UniProt P08253); test: Residual MMP2 activity in human H1299 cells at 5 uM after 24 hrs by gelatin zymography
[9] = target: 72 kDa type IV collagenase (Homo sapiens) (UniProt P08253); test: Residual MMP2 activity in human H1299 cells at 2 uM after 24 hrs by gelatin zymography

Sequence of 72 kDa type IV collagenase (Homo sapiens) (P08253 110-660 limits assumed): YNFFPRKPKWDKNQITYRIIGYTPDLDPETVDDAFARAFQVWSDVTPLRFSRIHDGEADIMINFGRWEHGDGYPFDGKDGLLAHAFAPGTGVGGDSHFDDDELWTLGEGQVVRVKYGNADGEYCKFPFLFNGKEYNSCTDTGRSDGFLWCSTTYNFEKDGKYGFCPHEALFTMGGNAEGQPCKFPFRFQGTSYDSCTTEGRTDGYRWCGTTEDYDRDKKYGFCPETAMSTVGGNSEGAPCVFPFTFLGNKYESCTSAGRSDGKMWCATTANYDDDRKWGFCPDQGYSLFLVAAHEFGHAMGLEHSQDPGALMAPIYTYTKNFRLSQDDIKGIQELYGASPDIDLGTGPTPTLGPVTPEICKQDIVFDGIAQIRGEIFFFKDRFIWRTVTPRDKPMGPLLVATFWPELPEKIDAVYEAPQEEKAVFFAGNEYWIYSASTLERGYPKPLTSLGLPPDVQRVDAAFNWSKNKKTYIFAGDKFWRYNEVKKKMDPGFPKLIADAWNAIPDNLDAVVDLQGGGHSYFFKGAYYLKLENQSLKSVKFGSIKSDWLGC
Sequence of Matrix metalloproteinase-9 (Homo sapiens) (P14780 whole entry): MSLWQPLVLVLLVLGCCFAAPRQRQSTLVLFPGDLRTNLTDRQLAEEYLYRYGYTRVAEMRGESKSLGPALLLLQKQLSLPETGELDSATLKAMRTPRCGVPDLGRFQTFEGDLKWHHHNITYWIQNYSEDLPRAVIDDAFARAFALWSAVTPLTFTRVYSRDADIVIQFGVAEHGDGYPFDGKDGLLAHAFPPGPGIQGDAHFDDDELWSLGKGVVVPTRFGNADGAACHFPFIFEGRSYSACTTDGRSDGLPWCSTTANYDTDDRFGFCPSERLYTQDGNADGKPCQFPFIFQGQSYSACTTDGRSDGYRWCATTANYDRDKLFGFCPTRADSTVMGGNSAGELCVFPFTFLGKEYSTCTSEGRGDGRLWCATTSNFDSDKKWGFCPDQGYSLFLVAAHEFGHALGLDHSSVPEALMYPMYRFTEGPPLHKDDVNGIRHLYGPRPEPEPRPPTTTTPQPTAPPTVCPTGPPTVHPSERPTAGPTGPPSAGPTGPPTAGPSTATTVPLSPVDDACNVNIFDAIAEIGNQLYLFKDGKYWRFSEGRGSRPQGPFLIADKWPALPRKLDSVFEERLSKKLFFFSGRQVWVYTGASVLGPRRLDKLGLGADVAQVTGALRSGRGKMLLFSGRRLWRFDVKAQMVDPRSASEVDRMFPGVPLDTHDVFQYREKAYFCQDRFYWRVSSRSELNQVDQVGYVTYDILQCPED

Compound	IC50 (MRC5) [nM]	IC50 (MDA-MB-231) [nM]	IC50 [1] [nM]	IC50 (A549) [nM]	IC50 (MCF7) [nM]	residual activity [2] [%]	residual activity [3] [%]	inhibition [4]	residual activity [5] [%]	Activity [6]	inhibition [7]	residual activity [8] [%]	residual activity [9] [%]
COc1ccc2c(c1)C(=O)c1c-2c(C)nc2ccc(F)cc12	43200	52100	31600	71100	39600								
COc1ccc2c(c1)C(=O)c1c-2c(/C=C/c2ccc([N+](=O)[O-])o2)nc2ccccc12	93	95	80	70	620								
COc1cccc2c1C(=O)c1c(O)c3c(c(O)c1C2=O)C[C@@](O)(C(C)=O)C[C@@H]3O[C@H]1C[C@H](N)[C@H](O)[C@H](C)O1 [DAUNORUBICIN]	78	91	96	80	650								
COc1ccc(-c2cc3cc(OC)ccc3nc2/C=C/c2ccc([N+](=O)[O-])o2)cc1						31.5	75.5	Dose-dependent effect	63.9	Active	Dose-dependent effect	56.3	63.7
COc1ccc2c(c1)C(=O)c1c-2c(C)nc2ccccc12	65400	42000	21400	61600	32600								
COc1ccc2c(c1)C(=O)c1c-2c(C)nc2ccc(OC)cc12	78400	62300	33700	75900	42000								
COc1ccc2c(c1)C(=O)c1c-2c(/C=C/c2ccc([N+](=O)[O-])o2)nc2ccc(F)cc12	800	93	460	740	580								
COc1ccc2c(c1)C(=O)c1c-2c(/C=C/c2ccc([N+](=O)[O-])o2)nc2ccc(OC)cc12	6070	930	890	1320	870								
